From ChEMBL document CHEMBL5724801, “EUbOPEN Chemogenomics Library - Multiplex” (2024)
Several values for one entry are separate records, joined by “and”; a condition that tells them apart may be missing. Identical values can stand only once.

Test system: HEK-293T
Experiment: Multiplex assay against HEK293T
Type: toxicity, cell-based
Details: human
Method in brief: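 Phenotypes for tubulin, mitochondrial mass and membrane permeability are expressed as per cents of healthy-nucleus cells. Cells were stained live at seeding with Hoechst33342, BioTracker Green Microtubule Cytoskeleton Dye, MitoTracker Red and Annexin V Alexa Fluor 680, then imaged after compound addition on a CQ1 microscope at 37°C and 5% CO2. Machine-learning gating in CellPathfinder separated Hoechst high-intensity objects from normal cells, divided normal cells by nuclear state (healthy, pyknosed, fragmented) and divided pyknosed cells into mitotic or apoptotic.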

[1] = 12 h, 1 µM, compound concentration 1 uM
[2] = 12 h, 10 µM, compound concentration 10 uM
[3] = 24 h, 1 µM, compound concentration 1 uM
[4] = 24 h, 10 µM, compound concentration 10 uM
[5] = 48 h, 1 µM, compound concentration 1 uM
[6] = 48 h, 10 µM, compound concentration 10 uM

## Cc1ccccc1C(=O)Nc1ccc(C(=O)N2CCCC(N(C)C)c3ccccc32)cc1.Cl (configuration not stated)
[1]
  Population Apoptotic (%): 18% and 53%
  Population Fragmented Nuclei (%): 6% and 5%
  Population Healthy Nuclei (%): 80% and 79%
  Population Hoechst High Intensity Objects (%): 8% and 6%
  Population Membrane Permeable-Phenotype (%): 0%
  Population Mitochondria Different-Phenotype (%): 51% and 72%
  Population Mitotic Cells (%): 81% and 46%
  Population Normal (%): 91% and 93%
  Population Pyknosed Nuclei (%): 12% and 14%
  Population Tubulin-Different-Phenotype (%): 33% and 29%
  Total Cell Count: 519 and 412
[2]
  Population Apoptotic (%): 53% and 64%
  Population Fragmented Nuclei (%): 6% and 8%
  Population Healthy Nuclei (%): 70% and 72%
  Population Hoechst High Intensity Objects (%): 8% and 15%
  Population Membrane Permeable-Phenotype (%): 0%
  Population Mitochondria Different-Phenotype (%): 74% and 82%
  Population Mitotic Cells (%): 46% and 35%
  Population Normal (%): 91% and 84%
  Population Pyknosed Nuclei (%): 22% and 18%
  Population Tubulin-Different-Phenotype (%): 60% and 61%
  Total Cell Count: 233 and 285
[3]
  Population Apoptotic (%): 31% and 30%
  Population Fragmented Nuclei (%): 11% and 5%
  Population Healthy Nuclei (%): 79% and 83%
  Population Hoechst High Intensity Objects (%): 5% and 4%
  Population Membrane Permeable-Phenotype (%): 0%
  Population Mitochondria Different-Phenotype (%): 28% and 52%
  Population Mitotic Cells (%): 68% and 69%
  Population Normal (%): 94% and 95%
  Population Pyknosed Nuclei (%): 8% and 11%
  Population Tubulin-Different-Phenotype (%): 17% and 19%
  Total Cell Count: 727 and 567
[4]
  Population Apoptotic (%): 41% and 44%
  Population Fragmented Nuclei (%): 8% and 7%
  Population Healthy Nuclei (%): 70% and 73%
  Population Hoechst High Intensity Objects (%): 7% and 14%
  Population Membrane Permeable-Phenotype (%): 0%
  Population Mitochondria Different-Phenotype (%): 71% and 83%
  Population Mitotic Cells (%): 58% and 55%
  Population Normal (%): 92% and 85%
  Population Pyknosed Nuclei (%): 21% and 18%
  Population Tubulin-Different-Phenotype (%): 46%
  Total Cell Count: 268 and 285
[5]
  Population Apoptotic (%): 13% and 34%
  Population Fragmented Nuclei (%): 13% and 10%
  Population Healthy Nuclei (%): 78% and 82%
  Population Hoechst High Intensity Objects (%): 2% and 4%
  Population Membrane Permeable-Phenotype (%): 1% and 0%
  Population Mitochondria Different-Phenotype (%): 24% and 30%
  Population Mitotic Cells (%): 86% and 65%
  Population Normal (%): 97% and 95%
  Population Pyknosed Nuclei (%): 8% and 6%
  Population Tubulin-Different-Phenotype (%): 17% and 14%
  Total Cell Count: 1095 and 722
[6]
  Population Apoptotic (%): 55% and 63%
  Population Fragmented Nuclei (%): 10% and 9%
  Population Healthy Nuclei (%): 69% and 77%
  Population Hoechst High Intensity Objects (%): 6%
  Population Membrane Permeable-Phenotype (%): 0%
  Population Mitochondria Different-Phenotype (%): 69% and 72%
  Population Mitotic Cells (%): 44% and 36%
  Population Normal (%): 93%
  Population Pyknosed Nuclei (%): 20% and 12%
  Population Tubulin-Different-Phenotype (%): 49% and 41%
  Total Cell Count: 283 and 314

## COc1cc2nc(N3CCN(C(=O)c4ccco4)CC3)nc(N)c2cc1OC.Cl [PRAZOSIN HYDROCHLORIDE]
[1]
  Population Apoptotic (%): 32% and 56%
  Population Fragmented Nuclei (%): 10% and 6%
  Population Healthy Nuclei (%): 77%
  Population Hoechst High Intensity Objects (%): 6%
  Population Membrane Permeable-Phenotype (%): 0%
  Population Mitochondria Different-Phenotype (%): 35% and 66%
  Population Mitotic Cells (%): 67% and 43%
  Population Normal (%): 93%
  Population Pyknosed Nuclei (%): 11% and 16%
  Population Tubulin-Different-Phenotype (%): 23% and 22%
  Total Cell Count: 448 and 290
[2]
  Population Apoptotic (%): 38% and 55%
  Population Fragmented Nuclei (%): 9% and 5%
  Population Healthy Nuclei (%): 75% and 77%
  Population Hoechst High Intensity Objects (%): 10% and 9%
  Population Membrane Permeable-Phenotype (%): 0%
  Population Mitochondria Different-Phenotype (%): 62% and 61%
  Population Mitotic Cells (%): 61% and 44%
  Population Normal (%): 89% and 90%
  Population Pyknosed Nuclei (%): 14% and 16%
  Population Tubulin-Different-Phenotype (%): 45% and 25%
  Total Cell Count: 348 and 404
[3]
  Population Apoptotic (%): 38% and 51%
  Population Fragmented Nuclei (%): 9%
  Population Healthy Nuclei (%): 82% and 80%
  Population Hoechst High Intensity Objects (%): 3% and 5%
  Population Membrane Permeable-Phenotype (%): 0%
  Population Mitochondria Different-Phenotype (%): 25% and 45%
  Population Mitotic Cells (%): 61% and 48%
  Population Normal (%): 96% and 94%
  Population Pyknosed Nuclei (%): 7% and 10%
  Population Tubulin-Different-Phenotype (%): 10% and 16%
  Total Cell Count: 660 and 364
[4]
  Population Apoptotic (%): 50% and 54%
  Population Fragmented Nuclei (%): 12% and 11%
  Population Healthy Nuclei (%): 77% and 78%
  Population Hoechst High Intensity Objects (%): 5%
  Population Membrane Permeable-Phenotype (%): 0% and 1%
  Population Mitochondria Different-Phenotype (%): 40% and 42%
  Population Mitotic Cells (%): 50% and 45%
  Population Normal (%): 94%
  Population Pyknosed Nuclei (%): 9% and 10%
  Population Tubulin-Different-Phenotype (%): 32% and 20%
  Total Cell Count: 463 and 534
[5]
  Population Apoptotic (%): 36% and 38%
  Population Fragmented Nuclei (%): 17% and 16%
  Population Healthy Nuclei (%): 76%
  Population Hoechst High Intensity Objects (%): 1% and 2%
  Population Membrane Permeable-Phenotype (%): 1% and 0%
  Population Mitochondria Different-Phenotype (%): 16% and 23%
  Population Mitotic Cells (%): 63% and 61%
  Population Normal (%): 98% and 97%
  Population Pyknosed Nuclei (%): 5% and 6%
  Population Tubulin-Different-Phenotype (%): 8% and 9%
  Total Cell Count: 1114 and 636
[6]
  Population Apoptotic (%): 33% and 23%
  Population Fragmented Nuclei (%): 17% and 14%
  Population Healthy Nuclei (%): 75% and 78%
  Population Hoechst High Intensity Objects (%): 4%
  Population Membrane Permeable-Phenotype (%): 2% and 1%
  Population Mitochondria Different-Phenotype (%): 32% and 21%
  Population Mitotic Cells (%): 66% and 76%
  Population Normal (%): 95%
  Population Pyknosed Nuclei (%): 7%
  Population Tubulin-Different-Phenotype (%): 17% and 11%
  Total Cell Count: 693 and 778
